Test results from ChEMBL document CHEMBL3871266, “Synthesis and cytotoxic activity of novel A-ring cleaved ursolic acid derivatives in human non-small cell lung cancer cells” (Eur J Med Chem, 2016).
pIC50: −log10 of the molar value. Calls of active or inactive are those of the source. The calls are words filed in the database; no cut-off is given here.

Key:
[1] = Cytotoxicity against human NCI-H322 cells assessed as reduction in cell viability measured after 72 hrs by CellTiter-Blue cell viability assay; format: functional, cell-based; settings: Homo sapiens, NCI-H322, 72 h; read-out: IC50
Method in brief: (§1)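 Monolayer cultures in RPMI-1640 with 10% FBS at 37°C, seeded at 850 (H460 CTR5), 660 (H460 LKB1+/+) or 1780 (H322) cells/well so that the end point reaches 70–80% confluence. Treated 72h; vehicle 0.15% DMSO. CellTiter-Blue added until colour change (50–60, 80–90 or 100–120 min respectively), fluorescence read at 590 nm. IC50 by nonlinear regression; three independent experiments.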

NCI-H460 [2] = assay: Induction of apoptosis in human NCI-H460 cells expressing CTR5 gene assessed as viable cells at 20 uM measured after 72 hrs by Annexin V-Cy5/propidium iodide staining-based flow cytometry (reference value: 94.6%); format: functional; settings: NCI-H460, 72 h, read-out: Activity
[3] = Downregulation of Mcl1 long isoform protein expression in human NCI-H460 cells expressing CTR5 gene at 3 to 4.5 uM measured after 24 hrs by Western blot analysis; format: functional, cell-based
Method in brief: (§2)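 Cells were seeded at 3×10^5 (H460) or 4.2×10^5 (H322) per dish and treated 24h later with DMSO or a concentration series for 24h. Lysed in cold RIPA with phosphatase and protease inhibitors, then sonicated. 30 μg protein run on Bis-Tris gels and transferred to nitrocellulose or PVDF. Detection used infrared secondary antibodies on an Odyssey imager. Signal normalized to β-actin or GAPDH and to DMSO control; three independent experiments.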

[4] = Cytotoxicity against human NCI-H460 cells expressing CTR5 gene assessed as reduction in cell viability measured after 72 hrs by CellTiter-Blue cell viability assay; format: functional, cell-based; settings: Homo sapiens, NCI-H460, 72 h; read-out: IC50; method in brief: as §1
NCI-H460 [5] = assay: Increase in Beclin1 level in human NCI-H460 cells expressing CTR5 gene at 3 to 5.5 uM measured after 24 hrs by Western blot analysis; format: functional, cell-based; method in brief: as §2
NCI-H460 [6] = assay: Induction of apoptosis in human NCI-H460 cells expressing CTR5 gene assessed as necrotic cells at 4 uM measured after 72 hrs by Annexin V-Cy5/propidium iodide staining-based flow cytometry (reference value: 0.9%); format: functional
NCI-H460 [7] = assay: Induction of apoptosis in human NCI-H460 cells expressing CTR5 gene assessed as increase in cleavage of procaspase8 at 3 to 4.5 uM measured after 24 hrs by Western blot analysis; format: functional, cell-based; method in brief: as §2
NCI-H460 [8] = assay: Induction of apoptosis in human NCI-H460 cells expressing CTR5 gene assessed as necrotic cells at 20 uM measured after 72 hrs by Annexin V-Cy5/propidium iodide staining-based flow cytometry (reference value: 0.9%); format: functional
[9] = Upregulation of Atg3 level in human NCI-H460 cells expressing CTR5 gene at 3.5 uM measured after 24 hrs by reverse-phase protein array method relative to control; format: functional, cell-based
NCI-H460 [10] = assay: Induction of apoptosis in human NCI-H460 cells expressing CTR5 gene assessed as increase in cleavage of procaspase7 at 3 to 5.5 uM measured after 24 hrs by Western blot analysis; format: functional, cell-based; method in brief: as §2
NCI-H460 [11] = assay: Induction of apoptosis in human NCI-H460 cells expressing CTR5 gene assessed as viable cells at 4 uM measured after 72 hrs by Annexin V-Cy5/propidium iodide staining-based flow cytometry (reference value: 94.6%); format: functional; settings: NCI-H460, 72 h, read-out: Activity
[12] = Cytotoxicity against human NCI-H460 spheroids expressing CTR5 gene assessed as reduction in cell viability measured after 96 hrs by CellTiter-Glo luminescence viability assay; format: functional, cell-based; settings: NCI-H460, 96 h
Method in brief: (§3)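 Spheroids grown in round-bottom ultralow-attachment wells, 495 (H460 CTR5) or 650 (H322) cells/well. Drug exposure 96h with DMSO vehicle. CellTiter-Glo added, shaken 20 min, left 10 min, then luminescence read. IC50 by nonlinear regression; three independent experiments.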

[13] = Cytotoxicity against human NCI-H322 spheroids assessed as reduction in cell viability measured after 96 hrs by CellTiter-Glo luminescence viability assay; format: functional; settings: NCI-H322, 96 h; method in brief: as §3
NCI-H460 [14] = assay: Induction of apoptosis in human NCI-H460 cells expressing CTR5 gene assessed as late apoptotic cells at 4 uM measured after 72 hrs in presence of autophagy inhibitor chloroquine by Annexin V-Cy5/propidium iodide staining-based flow cytometry (reference value: 2.7%); format: functional
NCI-H460 [15] = assay: Induction of apoptosis in human NCI-H460 cells expressing CTR5 gene assessed as cleaved PARP level at 3 to 5.5 uM measured after 24 hrs by Western blot analysis; format: functional, cell-based; method in brief: as §2
NCI-H322 [16] = assay: Increase in lipidation of LC3A/B1 to LC3A/B2 in human NCI-H322 cells measured after 24 hrs by Western blot analysis; format: functional, cell-based; method in brief: as §2
NCI-H460 [17] = assay: Induction of autophagy in human NCI-H460 cells expressing CTR5 gene measured after 24 hrs by microarray method; format: functional, cell-based
NCI-H460 [18] = assay: Decrease in mTOR level in human NCI-H460 cells expressing CTR5 gene at 3 to 5.5 uM measured after 24 hrs by Western blot analysis; format: functional, cell-based; method in brief: as §2
NCI-H460 [19] = assay: Induction of autophagy in human NCI-H460 cells expressing CTR5 gene assessed as acidic vesicular organelle formation at 3 uM measured after 72 hrs by acridine orange dye based flow cytometry (reference value: 91.2%); format: functional
NCI-H460 [20] = assay: Induction of apoptosis in human NCI-H460 cells expressing CTR5 gene assessed as early apoptotic cells at 4 uM measured after 72 hrs by Annexin V-Cy5/propidium iodide staining-based flow cytometry (reference value: 1.8%); format: functional
NCI-H460 [21] = assay: Increase in lipidation of LC3A/B1 to LC3A/B2 in human NCI-H460 cells expressing CTR5 gene measured after 24 hrs by Western blot analysis; format: functional, cell-based; method in brief: as §2
[22] = Upregulation of Beclin1 level in human NCI-H460 cells expressing CTR5 gene at 3.5 uM measured after 24 hrs by reverse-phase protein array method relative to control; format: functional, cell-based
[23] = molecular target: Serine/threonine-protein kinase mTOR (Homo sapiens) (UniProt P42345); assay: Inhibition of mTOR in human NCI-H460 cells expressing CTR5 gene assessed as decrease in S6 phosphorylation at S235/236 site by reverse-phase protein array method relative to control; format: cell-based
NCI-H460 [24] = assay: Induction of apoptosis in human NCI-H460 cells expressing CTR5 gene assessed as necrotic cells at 5 uM measured after 72 hrs by Annexin V-Cy5/propidium iodide staining-based flow cytometry (reference value: 2.1%); format: functional
NCI-H460 [25] = assay: Induction of apoptosis in human NCI-H460 cells expressing CTR5 gene assessed as viable cells at 5 uM measured after 72 hrs by Annexin V-Cy5/propidium iodide staining-based flow cytometry (reference value: 93%); format: functional; settings: NCI-H460, 72 h, read-out: Activity
NCI-H322 [26] = assay: Induction of apoptosis in human NCI-H322 cells assessed as increase in cleaved PARP level at 3 to 5.5 uM measured after 24 hrs by Western blot analysis; format: functional, cell-based; method in brief: as §2
NCI-H460 [27] = assay: Induction of autophagy in human NCI-H460 cells expressing CTR5 gene assessed as acidic vesicular organelle formation at 4 uM measured after 72 hrs by acridine orange dye based flow cytometry (reference value: 91.2%); format: functional

With `C=C(C)[C@@H]1CC[C@]2(C)[C@H](C[C@@H](F)C34OC(=O)[C@@]5(CC[C@@H](C)[C@H](C)[C@@H]35)CC[C@]42C)[C@@]1(C)CCC(=O)NCCC` the pIC50 [1] was 5.48, the viability at 20 µM (NCI-H460 [2]) was 94.3% and the Activity [3] was “Dose-dependent effect”. The pIC50 [4] was 5.59, the Activity (NCI-H460 [5]) was “Active” and the Activity (NCI-H460 [6]) was 3.6%. For the same molecule, the Activity (NCI-H460 [7]) was “Active”, the Activity (NCI-H460 [8]) was 0.9% and the Activity [9] was 5.1%. The Activity (NCI-H460 [10]) was “Active”, the viability at 4 µM (NCI-H460 [11]) was 77.4% and the pIC50 [12] was 5.26. The pIC50 [13] was 5.00, the Activity (NCI-H460 [14]) was 11.5% and the Activity (NCI-H460 [15]) was “Active”. The Activity (NCI-H322 [16]) was “Dose-dependent effect”, the Activity (NCI-H460 [17]) was “Active” and the Activity (NCI-H460 [18]) was “Active”. The Activity (NCI-H460 [19]) was 88.6%, the Activity (NCI-H460 [20]) was 7.6% and the Activity (NCI-H460 [21]) was “Dose-dependent effect”. The Activity [22] was 5.6%, the inhibition [23] was 11.7% and the Activity (NCI-H460 [24]) was 5%. The viability at 5 µM (NCI-H460 [25]) was 51.9%, the Activity (NCI-H322 [26]) was “Active” and the Activity (NCI-H460 [27]) was 66.7%.
